Test results from article PMC10374283 (Journal of medicinal chemistry, 2023).
pIC50: −log10 of the molar value. Entries after “also recorded” stand apart in the source; their conditions may differ.

Key:
SARS-CoV-2 Nsp14 [1] = target: T1, SARS-CoV-2 Nsp14 (Severe acute respiratory syndrome coronavirus 2, UniProt P0DTD1); assay: biochemical; format: biochemical
Nsp14 = Nsp14 (Severe acute respiratory syndrome coronavirus 2, UniProt P0DTD1); assay: Assessment of covalent binding to Nsp14 by LC-MS; design: species or system SARS-CoV-2
In short: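 SARS-CoV-2 Nsp14 was E. coli-expressed with a His6-SUMO tag and purified after SUMO removal. Protein was incubated with a 20-fold molar excess of test compound for 2 h at room temperature (20 °C), then diluted in 0.1% formic acid. Separation used HPLC with a 5–95% acetonitrile/water gradient, followed by ESI time-of-flight mass spectrometry.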

SARS-CoV-2 = assay: Antiviral activity versus cell toxicity; format: cell-based
[2] = Colloidal aggregation by dynamic light scattering; format: physicochemical; settings: for colloid-like particle formation by DLS: 50 mM KPi pH 7.0, 1% DMSO; for CAC relative to Nsp14 IC50: DLS CAC divided by Nsp14 IC50
SARS-CoV-2 Nsp14 [3] = target: T1, SARS-CoV-2 Nsp14; assay: Mechanism of action: IC50 at varying SAM and RNA concentrations; format: biochemical; settings: varying SAM or RNA concentration
[4] = system: malate dehydrogenase (MDH); assay: Aggregation counter-screen, malate dehydrogenase inhibition; format: biochemical; settings: for inhibition of MDH: absence of detergent; for inhibition of MDH with detergent: with 0.01% Triton X-100
AmpC β-lactamase (AmpC) = AmpC β-lactamase (AmpC) (Escherichia coli, UniProt P00811); format: biochemical; settings: for inhibition of AmpC: absence of detergent; for inhibition of AmpC with detergent: with 0.01% Triton X-100
[5] = system: panel of 30 human SAM-dependent MTases; assay: Selectivity panel of 30 human SAM-dependent protein and RNA MTases; format: biochemical; settings: compounds at 10 μM, 30 human MTases
SARS-CoV-2 Nsp14 [6] = target: T1, SARS-CoV-2 Nsp14; format: biochemical; settings: preincubated at 10-fold IC50 for 1 h, diluted 100-fold
MDH or AmpC = assay: Aggregation counter-screen, enzyme not specified per compound; format: biochemical; settings: for inhibition of MDH or AmpC: absence of detergent; for inhibition of MDH or AmpC with detergent: with 0.01% of detergent

AmpC β-lactamase (AmpC), sequence (P00811 20-377): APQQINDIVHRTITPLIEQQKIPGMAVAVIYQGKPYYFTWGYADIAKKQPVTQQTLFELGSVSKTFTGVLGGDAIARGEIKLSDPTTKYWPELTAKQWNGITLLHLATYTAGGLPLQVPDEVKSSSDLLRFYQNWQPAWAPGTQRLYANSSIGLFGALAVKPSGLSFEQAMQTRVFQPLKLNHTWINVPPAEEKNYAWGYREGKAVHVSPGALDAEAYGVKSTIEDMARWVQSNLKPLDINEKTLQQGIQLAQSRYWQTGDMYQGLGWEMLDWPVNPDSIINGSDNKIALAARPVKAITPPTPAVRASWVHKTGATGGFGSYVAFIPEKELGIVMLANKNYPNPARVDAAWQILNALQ

## CCC(=O)NCCC(=O)N1CCC(C2C(=O)Nc3cc(Cl)ccc32)CC1 (centres unmarked) [ZD160–68, N-(3-(4-(6-Chloro-2-oxoindolin-3-yl)piperidin-1-yl)-3-oxopropyl)-propionamide]
SARS-CoV-2 Nsp14 [1]
  Nsp14 enzymatic inhibition (in words): inactive; also recorded: no enzymatic inhibition

## C=CC(=O)N(C)c1ccc(C(=O)Nc2ccc(-c3cn4ccsc4n3)cc2)cc1 [acryl41]
Nsp14
  covalent adduct formation with Nsp14 by mass spectrometry: did not form a measurable adduct by mass spectrometry

## C=CC(=O)NC[C@H](OC)C(=O)N1CCC(C2C(=O)Nc3cc(Cl)ccc32)CC1 (stereo partly drawn) [acryl42_10, N-((2S)-3-(4-(6-Chloro-2-oxoindolin-3-yl)piperidin-1-yl)-2-methoxy-3-oxopropyl)acrylamide]
SARS-CoV-2
  antiviral activity versus cell toxicity: for none of them could we distinguish anti-viral activity from cell toxicity
SARS-CoV-2 Nsp14 [1]
  pIC50: 5.15
SARS-CoV-2 Nsp14 [1]; relative to parent acryl42
  fold more potent than acryl42: 4.5 fold

## Cc1nc2ncc(-c3c[nH]nn3)cc2[nH]1 [‘0222, 2-Methyl-6-(1H-1,2,3-triazol-4-yl)-1H-imidazo[4,5-b]pyridine]
[2]
  colloid-like particle formation by DLS: CACs at relevant concentrations

## Oc1ccccc1-c1ncnc2[nH]ccc12 [‘0683, 2-(7H-Pyrrolo[2,3-d]pyrimidin-4-yl)phenolv]
SARS-CoV-2
  antiviral activity versus cell toxicity: for none of them could we distinguish anti-viral activity from cell toxicity
SARS-CoV-2 Nsp14 [1]; from Nsp14 IC50
  ligand efficiency (LE): 0.42 kcal/heavy atom
SARS-CoV-2 Nsp14 [3]
  pattern of inhibition versus SAM and RNA: competitive and presumably reversible inhibitor of both SAM and RNA binding
[4]
  inhibition of MDH: both MDH and AmpC
AmpC β-lactamase (AmpC)
  inhibition of AmpC: both MDH and AmpC

## C=C(Cl)COC(=O)c1cnc2[nH]ccc2c1 [‘0741, 2-Chloroallyl 1H-pyrrolo[2,3-b]pyridine-5-carboxylate]
[4]
  inhibition of MDH: inhibited MDH
  inhibition of MDH with detergent: this effect was smaller

## CN(C)c1cncc(NC(=O)c2ccc(C=O)cc2O)c1 [‘1889, N-(5-(Dimethylamino)pyridin-3-yl)-4-formyl-2-hydroxybenza-mide]
[2]
  CAC relative to Nsp14 IC50: CAC five-fold higher than its Nsp14 IC50
[4]
  inhibition of MDH: did not inhibit either counter-screening enzyme under any measured condition
AmpC β-lactamase (AmpC)
  inhibition of AmpC: did not inhibit either counter-screening enzyme under any measured condition

## N#Cc1ccc(NC(=O)c2cc(C=O)n3c2CCCC3)c2cc(O)ccc12 [‘1911, N-(4-Cyano-7-hydroxynaphthalen-1-yl)-3-formyl-5,6,7,8-tetra-hydroindolizine-1-carboxamide]
[5]
  inhibition of panel enzymes (>50% criterion): inhibiting only two histone MTases; also recorded: only hit two very closely related MTases
SARS-CoV-2
  antiviral activity versus cell toxicity: for none of them could we distinguish anti-viral activity from cell toxicity
[2]
  colloid-like particle formation by DLS: did form colloid-like particles by DLS at a relevant concentration
[4]
  inhibition of MDH: did inhibit AmpC and MDH in the absence of Triton
  inhibition of MDH with detergent: this inhibition disappeared
Nsp14
  covalent adduct formation with Nsp14 by mass spectrometry: did not increase the molecular mass of Nsp14
SARS-CoV-2 Nsp14 [6]
  reversibility of Nsp14 inhibition by jump/rapid dilution: little residual inhibition when diluted below its IC50
AmpC β-lactamase (AmpC)
  inhibition of AmpC: did inhibit AmpC and MDH in the absence of Triton
  inhibition of AmpC with detergent: this inhibition disappeared

## O=C(COC(=O)c1cc(-c2ccoc2)n[nH]1)Nc1ccc(Br)cc1 [‘1988, 2-((4-Bromophenyl)amino)-2-oxoethyl 3-(Furan-3-yl)-1H-pyra-zole-5-carboxylate]
[5]
  inhibition of panel enzymes (>50% criterion): inhibiting nine enzymes more than 50%
SARS-CoV-2
  antiviral activity versus cell toxicity: for none of them could we distinguish anti-viral activity from cell toxicity
SARS-CoV-2 Nsp14 [1]
  pIC50: 5.22
[2]
  colloid-like particle formation by DLS: formed colloid-like particles by DLS
  CAC relative to Nsp14 IC50: 10 fold
SARS-CoV-2 Nsp14 [3]
  pattern of inhibition versus SAM and RNA: SAM- and RNA-competitive pattern of inhibition
[4]
  inhibition of MDH: inhibition of MDH was in a relevant range
  inhibition of MDH with detergent: inhibition of both enzymes disappeared
SARS-CoV-2 Nsp14 [6]
  reversibility of Nsp14 inhibition by jump/rapid dilution: noncovalent inhibitor
AmpC β-lactamase (AmpC)
  inhibition of AmpC with detergent: inhibition of both enzymes disappeared

## Cc1c(C(=O)/C=C/c2ccc(O)c([N+](=O)[O-])c2)c(C#N)c2n1CCC2 [‘4824, (E)-6-(3-(4-Hydroxy-3-nitrophenyl)acryloyl)-5-methyl-2,3-dihydro-1H-pyrrolizine-7-carbonitrile]
[5]
  inhibition of panel enzymes (>50% criterion): no inhibition greater than 50% for any enzyme in the panel; also recorded: Nsp14-selective
[2]
  colloid-like particle formation by DLS: did not form detectable particles by DLS
SARS-CoV-2 Nsp14 [3]
  pattern of inhibition versus SAM and RNA: SAM- and RNA-competitive pattern of inhibition
[4]
  inhibition of MDH: did inhibit the counter-screening enzymes MDH and AmpC at relevant concentrations
  inhibition of MDH with detergent: inhibition was largely or entirely eliminated
SARS-CoV-2 Nsp14 [6]
  reversibility of Nsp14 inhibition by jump/rapid dilution: inhibition by ‘4824 is not due to the nitrile electrophile
AmpC β-lactamase (AmpC)
  inhibition of AmpC: did inhibit the counter-screening enzymes MDH and AmpC at relevant concentrations
  inhibition of AmpC with detergent: inhibition was largely or entirely eliminated

## Cc1cc(C(=O)Nc2cccc(N3CCNC3=O)c2C)sc1C=O [‘4975, 5-Formyl-4-methyl-N-(2-methyl-3-(2-oxoimidazolidin-1-yl)-phenyl)thiophene-2-carboxamide]
SARS-CoV-2
  antiviral activity versus cell toxicity: for none of them could we distinguish anti-viral activity from cell toxicity

## CC(C)SCn1cnc2cnn(C)c2c1=O [‘5604, 6-((Isopropylthio)methyl)-1-methyl-1H-pyrazolo[4,3-d]-pyrimidin-7(6H)-One]
[2]
  colloid-like particle formation by DLS: CACs at relevant concentrations
[4]
  inhibition of MDH: inhibited MDH

## O=C(NC1CSC1)c1ncnn2cccc12 [‘5763, N-(Thietan-3-yl)pyrrolo[2,1-f][1,2,4]triazine-4-carboxamide]
[2]
  colloid-like particle formation by DLS: CACs at relevant concentrations

## Cn1ncc(N)c1-c1cc2ccccc2[nH]1 [‘6066, 5-(1H-Indol-2-yl)-1-methyl-1H-pyrazol-4-amine]
[2]
  colloid-like particle formation by DLS: CACs at relevant concentrations

## N#Cc1c(C(=O)NCc2ccc(O)c([N+](=O)[O-])c2)[nH]c2ccccc12 [‘6943, 3-Cyano-N-(4-hydroxy-3-nitrobenzyl)-1H-indole-2-carboxamide]
[2]
  colloid-like particle formation by DLS: did form colloid-like particles by DLS
MDH or AmpC
  inhibition of MDH or AmpC: inhibited MDH or AmpC at relevant concentrations
  inhibition of MDH or AmpC with detergent: inhibition was largely eliminated

## Cn1c(C(=O)NCc2ccc(O)c([N+](=O)[O-])c2)c(Br)c2ccccc21 [‘6947, 3-Bromo-N-(4-hydroxy-3-nitrobenzyl)-1-methyl-1H-indole-2-carboxamide]
[2]
  colloid-like particle formation by DLS: did form colloid-like particles by DLS
MDH or AmpC
  inhibition of MDH or AmpC: inhibited MDH or AmpC at relevant concentrations
  inhibition of MDH or AmpC with detergent: inhibition was largely eliminated

## Cc1c(C(=O)/C=C/c2cc(Br)c(O)cc2F)c(C#N)c2n1CCC2 [‘6953, (E)-6-(3-(5-Bromo-2-fluoro-4-hydroxyphenyl)acryloyl)-5-methyl-2,3-dihydro-1H-pyrrolizine-7-carbonitrile]
[2]
  colloid-like particle formation by DLS: did form colloid-like particles by DLS
MDH or AmpC
  inhibition of MDH or AmpC: inhibited MDH or AmpC at relevant concentrations
  inhibition of MDH or AmpC with detergent: inhibition was largely eliminated

## Cn1c(=O)[nH]c2ncc(-c3cccc(C(=O)Nc4cccc(C#N)c4)c3)cc21 [‘9213, N-(3-Cyanophenyl)-3-(1-methyl-2-oxo-2,3-dihydro-1H-imidazo-[4,5-b]pyridin-6-yl)benzamide]
SARS-CoV-2 Nsp14 [1]; tested at 30 and 50 μM
  enzyme inhibition at 30 and 50 μM: more than 50%
[2]
  colloid-like particle formation by DLS: did form colloid-like particles by DLS
